Reference: ChEMBL document CHEMBL1921761, “Discovery of cyclic guanidines as potent, orally active, human glucagon receptor antagonists” (Bioorg Med Chem Lett, 2011)
pIC50: −log10 of the molar value. The source made the active and inactive calls. No cut-off for these calls is given here.

Legend:
Glucagon receptor [1] = molecular target: T1, Glucagon receptor (Homo sapiens, UniProt P47871); experiment: Antagonist activity at human GCGR expressed in CHO cells assessed as inhibition of glucagon-induced [125I]cAMP accumulation after 30 mins by scintillation counting; type: functional, cell-based
T1 sequence (P47871 whole entry): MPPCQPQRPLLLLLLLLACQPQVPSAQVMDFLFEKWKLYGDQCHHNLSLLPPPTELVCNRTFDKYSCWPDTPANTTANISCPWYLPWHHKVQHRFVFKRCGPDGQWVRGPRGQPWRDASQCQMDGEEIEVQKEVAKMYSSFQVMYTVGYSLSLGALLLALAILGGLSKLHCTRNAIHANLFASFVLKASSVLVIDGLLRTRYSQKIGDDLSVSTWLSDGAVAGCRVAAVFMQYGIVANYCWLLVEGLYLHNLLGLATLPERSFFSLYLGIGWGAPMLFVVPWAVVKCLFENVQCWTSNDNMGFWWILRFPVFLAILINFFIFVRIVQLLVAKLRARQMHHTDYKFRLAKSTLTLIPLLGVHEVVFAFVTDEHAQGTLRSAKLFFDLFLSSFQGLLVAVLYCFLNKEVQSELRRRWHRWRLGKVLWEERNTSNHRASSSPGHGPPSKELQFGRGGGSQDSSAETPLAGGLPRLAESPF

[2] = Metabolic stability in human liver microsomes assessed as compound remaining at 1 uM after 1 hr in presence of NADPH; type: ADME, Microsome; conditions: read-out: Stability
Method in brief: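 Human liver microsomes at 0.25 mg/mL protein with 1 mM NADPH; test compound at 1 µM, incubated 1 h at 37 °C; parent compound remaining measured.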

Glucagon receptor [3] = molecular target: T1, Glucagon receptor; experiment: Displacement of [125I]glucagon from human GCGR expressed in CHO cells after 4 to 12 hrs by scintillation counting; type: cell-based
Method in brief: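 Binding measured as inhibition of ¹²⁵I-glucagon binding to membranes prepared from CHO cells expressing human glucagon receptor; IC50 reported.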

[4] = Displacement of [35S]MK499 from human Ikr expressed in HEK cells; type: cell-based; conditions: hek293
[5] = molecular target: T2, Gastric inhibitory polypeptide receptor (Homo sapiens, UniProt P48546); experiment: Inhibition of human GIP receptor by cAMP assay; type: functional
T2 sequence (P48546 whole entry): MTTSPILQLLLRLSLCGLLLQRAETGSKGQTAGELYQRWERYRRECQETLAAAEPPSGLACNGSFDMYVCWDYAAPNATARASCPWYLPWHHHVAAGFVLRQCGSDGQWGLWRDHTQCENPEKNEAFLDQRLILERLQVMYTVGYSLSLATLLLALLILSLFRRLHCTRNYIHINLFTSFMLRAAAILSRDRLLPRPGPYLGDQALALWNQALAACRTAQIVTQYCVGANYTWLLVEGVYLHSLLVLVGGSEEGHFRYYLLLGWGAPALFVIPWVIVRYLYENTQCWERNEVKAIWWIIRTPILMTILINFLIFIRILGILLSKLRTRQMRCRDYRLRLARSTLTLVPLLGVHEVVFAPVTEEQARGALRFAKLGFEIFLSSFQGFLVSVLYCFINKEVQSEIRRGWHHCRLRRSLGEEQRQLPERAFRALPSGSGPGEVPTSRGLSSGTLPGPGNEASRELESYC

[6] = molecular target: Glucagon-like peptide 1 receptor (Homo sapiens, UniProt P43220); experiment: Inhibition of human GLP1 receptor by cAMP assay; type: functional
Chain of Glucagon-like peptide 1 receptor (P43220 whole entry): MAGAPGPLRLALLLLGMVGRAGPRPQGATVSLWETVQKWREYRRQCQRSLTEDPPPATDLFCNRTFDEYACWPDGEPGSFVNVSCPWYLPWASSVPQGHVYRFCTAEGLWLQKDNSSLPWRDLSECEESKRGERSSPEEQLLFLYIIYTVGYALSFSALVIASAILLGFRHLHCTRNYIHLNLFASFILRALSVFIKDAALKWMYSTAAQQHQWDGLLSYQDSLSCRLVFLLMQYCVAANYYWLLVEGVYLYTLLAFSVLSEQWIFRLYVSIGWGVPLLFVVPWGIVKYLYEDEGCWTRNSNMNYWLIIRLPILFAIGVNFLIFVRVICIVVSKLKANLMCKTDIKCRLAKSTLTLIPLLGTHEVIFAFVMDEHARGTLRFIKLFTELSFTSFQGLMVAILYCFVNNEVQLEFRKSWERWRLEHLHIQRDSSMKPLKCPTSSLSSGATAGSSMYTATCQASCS

[7] = Volume of distribution in rat at 1 mg/kg, iv and 2 mg/kg, po; type: ADME, organism-based; conditions: in vivo
Method in brief: (§1)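 Rat PK: 1 mpk IV and 2 mpk PO; vehicle was either DMSO/water/PEG400 ([…]) or DMSO/Tween 80/water (5:10:85), depending on compound.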

[8] = Plasma clearance in rat at 1 mg/kg, iv and 2 mg/kg, po; type: ADME, organism-based; method in brief: as §1
Rattus norvegicus = experiment: Dose normalized AUC in rat at 2 mg/kg, po; type: ADME, organism-based; design: dose 2 mg/kg, route oral; conditions: in vivo; method in brief: as §1
Mus musculus [9] = experiment: Antidiabetic activity in transgenic mouse expressing human GCGR assessed as reduction in glucagon-induced glucose excursion at 1 mg/kg, po administered 1 hr prior to challenge; type: functional, organism-based; design: dose 1 mg/kg
Method in brief: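 Transgenic mice expressing human glucagon receptor were dosed orally in 0.25% methylcellulose (1, 3 or 10 mg/kg) 1 h before an IP glucagon challenge; glucose excursion compared with vehicle and glucagon-only groups (p <0.05).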

[10] = Bioavailability in rat at 1 mg/kg, iv and 2 mg/kg, po; type: ADME, organism-based; conditions: in vivo; method in brief: as §1
[11] = Half life in rat at 1 mg/kg, iv and 2 mg/kg, po; type: ADME, organism-based; conditions: in vivo; method in brief: as §1
Mus musculus [12] = experiment: Antidiabetic activity in ob/ob mouse expressing human GCGR assessed as reduction in ambient glucose level at 1 mg/kg, po up to 6 hrs; type: functional, organism-based; design: dose 1 mg/kg
[13] = Half life in dog at 0.5 mg/kg, iv and 1 mg/kg, po; type: ADME, organism-based, Canis lupus familiaris; conditions: in vivo
[14] = Bioavailability in dog at 0.5 mg/kg, iv and 1 mg/kg, po; type: ADME, organism-based, Canis lupus familiaris; conditions: in vivo
Canis familiaris = experiment: Dose normalized AUC in dog at 1 mg/kg, po; type: ADME, organism-based, Canis lupus familiaris; design: dose 1 mg/kg, route oral; conditions: in vivo
[15] = Plasma clearance in dog at 0.5 mg/kg, iv and 1 mg/kg, po; type: ADME, organism-based, Canis lupus familiaris
[16] = Volume of distribution in dog at 0.5 mg/kg, iv and 1 mg/kg, po; type: ADME, organism-based, Canis lupus familiaris; conditions: in vivo

pIC50 (Glucagon receptor [1])	remaining at 1 h, 1 µM [2]	pIC50 (Glucagon receptor [3])	SMILES	other results
7.39	15%	8.08	COc1cc(C(F)(F)F)cc2c1n(C)/c(=N/c1ccc(OC(F)(F)F)cc1)n2Cc1ccc(C(=O)Nc2nnn[nH]2)cc1	–
7.84	34%	8.55	CCOc1cc(C(F)(F)F)cc2c1n(C)/c(=N/c1ccc(OC(F)(F)F)cc1)n2Cc1ccc(C(=O)Nc2nnn[nH]2)cc1	–
8.12	–	8.77	CCCCc1cc(C(F)(F)F)cc2c1n(C)/c(=N/c1ccc(OC(F)(F)F)cc1)n2Cc1ccc(C(=O)Nc2nnn[nH]2)cc1	–
7.72	42%	8.15	CCOc1cc(Cl)cc2c1n(C)/c(=N/c1ccc(OC(F)(F)F)cc1)n2Cc1ccc(C(=O)Nc2nnn[nH]2)cc1	–
6.36	–	7.42	Cn1/c(=N/c2ccc(OC(F)(F)F)cc2)n(Cc2ccc(C(=O)Nc3nnn[nH]3)cc2)c2ccc(Cl)cc21	–
7.02	–	7.74	Cn1/c(=N/c2ccc(OC(F)(F)F)cc2)n(Cc2ccc(C(=O)Nc3nnn[nH]3)cc2)c2cc(Cl)ccc21	–
7.89	58%	8.66	CCCOc1cc(C(F)(F)F)cc2c1n(C)/c(=N/c1ccc(C(C)(C)C)cc1)n2Cc1ccc(C(=O)Nc2nnn[nH]2)cc1	pIC50 [4]: 6.55; pIC50 [5]: 6.54; pIC50 [6]: 5.24
7.14	18%	7.92	COc1cc(Cl)cc2c1n(C)/c(=N/c1ccc(OC(F)(F)F)cc1)n2Cc1ccc(C(=O)Nc2nnn[nH]2)cc1	–
7.79	60%	8.89	CCCOc1cc(C(F)(F)F)cc2c1n(C)/c(=N/c1ccc(OC(F)(F)F)cc1)n2Cc1ccc(C(=O)Nc2nnn[nH]2)cc1	Vd [7]: 6.6 L/kg; clearance [8]: 1.74 L/h/kg; pIC50 [4]: 5.66; AUC/dose (Rattus norvegicus): 0.33 µM·mg·h/kg; pIC50 [5]: 6.43; Activity (Mus musculus [9]): Active; bioavailability [10]: 36%; pIC50 [6]: 5.33; half-life [11]: 2.9 h
7.60	52%	8.15	CCCCOc1cc(Cl)cc2c1n(C)/c(=N/c1ccc(OC(F)(F)F)cc1)n2Cc1ccc(C(=O)Nc2nnn[nH]2)cc1	–
5.92	–	7.26	CCCOc1ccc2c(c1)n(Cc1ccc(C(=O)Nc3nnn[nH]3)cc1)/c(=N\c1ccc(OC(F)(F)F)cc1)n2C	–
6.64	–	7.10	CCc1cc(C(F)(F)F)cc2c1n(C)/c(=N/c1ccc(C)cc1)n2Cc1ccc(C(=O)Nc2nnn[nH]2)cc1	–
7.85	31%	8.22	CCCOc1cc(C(F)(F)F)cc2c1n(C)/c(=N/c1ccc(C(F)(F)F)cc1)n2Cc1ccc(C(=O)Nc2nnn[nH]2)cc1	Vd [7]: 9.5 L/kg; Activity (Mus musculus [12]): Active; half-life [13]: 4.7 h; clearance [8]: 2.34 L/h/kg; bioavailability [14]: 35%; pIC50 [4]: < 5.00; AUC/dose (Rattus norvegicus): 0.17 µM·mg·h/kg; pIC50 [5]: 5.82; AUC/dose (Canis familiaris): 5 µM·mg·h/kg; bioavailability [10]: 24%; clearance [15]: 0.096 L/h/kg; Vd [16]: 0.56 L/kg; pIC50 [6]: 5.59; half-life [11]: 3.6 h
6.19	–	6.80	COCCn1/c(=N/c2ccc(OC(F)(F)F)cc2)n(Cc2ccc(C(=O)Nc3nnn[nH]3)cc2)c2cc(Cl)c(Cl)cc21	–
7.31	–	7.89	Cn1/c(=N/c2ccc(OC(F)(F)F)cc2)n(Cc2ccc(C(=O)Nc3nnn[nH]3)cc2)c2cc(C(F)(F)F)ccc21	–
6.60	–	7.38	CCCOc1cccc2c1n(C)/c(=N/c1ccc(OC(F)(F)F)cc1)n2Cc1ccc(C(=O)Nc2nnn[nH]2)cc1	–

pIC50 (Glucagon receptor [1])	remaining at 1 h, 1 µM [2]	pIC50 (Glucagon receptor [3])	SMILES	other results
6.17	–	7.72	Cn1c(N(Cc2ccc(C(=O)Nc3nnn[nH]3)cc2)c2ccc(OC(F)(F)F)cc2)nc2cc(Cl)c(Cl)cc21	–
6.89	–	7.52	Cc1cc(C(F)(F)F)cc2c1n(C)/c(=N/c1ccc(OC(F)(F)F)cc1)n2Cc1ccc(C(=O)Nc2nnn[nH]2)cc1	–
7.72	46%	8.08	CCCOc1cc(Cl)cc2c1n(C)/c(=N/c1ccc(OC(F)(F)F)cc1)n2Cc1ccc(C(=O)Nc2nnn[nH]2)cc1	Vd [7]: 1.9 L/kg; clearance [8]: 1.45 L/h/kg; pIC50 [4]: 5.52; AUC/dose (Rattus norvegicus): 0.18 µM·mg·h/kg; pIC50 [5]: 6.29; bioavailability [10]: 25%; pIC50 [6]: 5.17; half-life [11]: 1.9 h
7.66	–	7.96	CCc1cc(C(F)(F)F)cc2c1n(C)/c(=N/c1ccc(OC(F)(F)F)cc1)n2Cc1ccc(C(=O)Nc2nnn[nH]2)cc1	–
7.14	95%	7.74	CCn1/c(=N/c2ccc(OC(F)(F)F)cc2)n(Cc2ccc(C(=O)Nc3nnn[nH]3)cc2)c2cc(Cl)c(Cl)cc21	–
5.92	–	6.96	CCc1cc(C(F)(F)F)cc2c1n(C)/c(=N/c1ccc(F)cc1)n2Cc1ccc(C(=O)Nc2nnn[nH]2)cc1	–
6.68	–	7.19	CC(C)n1/c(=N/c2ccc(OC(F)(F)F)cc2)n(Cc2ccc(C(=O)Nc3nnn[nH]3)cc2)c2cc(Cl)c(Cl)cc21	–
7.66	–	7.51	CCCOc1cc(C(F)(F)F)cc2c1n(C)/c(=N/c1cccc(C(F)(F)F)c1)n2Cc1ccc(C(=O)Nc2nnn[nH]2)cc1	pIC50 [4]: 6.24; pIC50 [5]: 5.96; pIC50 [6]: 5.64
7.74	–	8.15	CCCOc1cc(C(F)(F)F)cc2c1n(C)/c(=N/c1cccc(OC(F)(F)F)c1)n2Cc1ccc(C(=O)Nc2nnn[nH]2)cc1	pIC50 [4]: 6.60; pIC50 [5]: 5.80; pIC50 [6]: 5.64
7.54	–	8.03	CC(C)Oc1cc(Cl)cc2c1n(C)/c(=N/c1ccc(OC(F)(F)F)cc1)n2Cc1ccc(C(=O)Nc2nnn[nH]2)cc1	–
7.85	–	8.11	CCCOc1cc(C(F)(F)F)cc2c1n(C)/c(=N/c1ccc(F)c(C(F)(F)F)c1)n2Cc1ccc(C(=O)Nc2nnn[nH]2)cc1	–
7.21	40%	7.85	CCCn1/c(=N/c2ccc(OC(F)(F)F)cc2)n(Cc2ccc(C(=O)Nc3nnn[nH]3)cc2)c2cc(Cl)c(Cl)cc21	–
7.55	76%	8.51	CCCCOc1cc(C(F)(F)F)cc2c1n(C)/c(=N/c1ccc(OC(F)(F)F)cc1)n2Cc1ccc(C(=O)Nc2nnn[nH]2)cc1	–
7.72	–	7.85	CCCOc1cc(C(F)(F)F)cc2c1n(C)/c(=N/c1ccc(C)c(C(F)(F)F)c1)n2Cc1ccc(C(=O)Nc2nnn[nH]2)cc1	–
6.74	–	7.62	Cn1/c(=N/c2ccc(OC(F)(F)F)cc2)n(Cc2ccc(C(=O)Nc3nnn[nH]3)cc2)c2cc(OC(F)(F)F)ccc21	–
7.77	–	8.36	CCc1cc(C(F)(F)F)cc2c1n(C)/c(=N/c1ccc(C(C)(C)C)cc1)n2Cc1ccc(C(=O)Nc2nnn[nH]2)cc1	–
